Activity calls are given as the source filed them. No cut-off for these calls is given here.
Experiments:
[1] = target: T1, LgtC (Neisseria meningitidis) (UniProt Q93EK7); test: Inhibition of recombinant Neisseria meningitidis glycosyltransferase LgtC assessed as ratio of Kinact/Ki using UDP-Gal/lactose as substrate preincubated for 20 mins with UDP-Gal followed by lactose addition measured after 20 mins in presence of MnCl2
T1 sequence (whole entry): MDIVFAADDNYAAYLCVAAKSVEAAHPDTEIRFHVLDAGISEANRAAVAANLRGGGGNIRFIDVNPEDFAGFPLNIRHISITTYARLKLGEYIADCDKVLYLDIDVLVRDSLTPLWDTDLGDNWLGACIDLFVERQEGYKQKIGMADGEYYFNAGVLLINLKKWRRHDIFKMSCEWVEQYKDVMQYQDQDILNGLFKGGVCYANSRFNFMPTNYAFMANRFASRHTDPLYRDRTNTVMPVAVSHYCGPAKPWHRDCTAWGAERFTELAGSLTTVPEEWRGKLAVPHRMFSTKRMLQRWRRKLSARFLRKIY
Procedure, shortened: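 Kinetic parameters from LgtC activity at ranges of inhibitor (0-50 up to 0-250 µM) after 0, 5, 10 and 20 min pre-incubation. Activity, as % of DMSO control, was plotted against pre-incubation time and fitted exponentially to give Kobs. Kobs was then fitted against [I] with the hyperbolic equation to obtain kinact and Ki. Triplicate.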

LgtC [2] = target: T2, LgtC (Neisseria meningitidis, UniProt Q93EK7); test: (§1) Inhibition of recombinant Neisseria meningitidis glycosyltransferase LgtC using UDP-Gal/lactose as substrate preincubated for 20 mins with UDP-Gal followed by lactose addition measured after 20 mins in presence of MnCl2 by malachite green dye based colorimetric assay
T2 sequence (Q93EK7 whole entry): T1 sequence (whole entry)
Procedure, shortened: (§2)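 Dose-response with DTT-activated recombinant N. meningitidis LgtC at 20-50% donor turnover. Pre-incubation was 20 min at 30 °C with inhibitor (0.1-50 up to 0.1-250 µM, 10% DMSO), UDP-Gal 28 µM, MnCl2 5 mM, CIP 10 U/mL, CEL 1 mg/mL and Triton 0.01% in 13 mM HEPES pH 7.0. Lactose 2 mM was then added for 20 min at 30 °C. Malachite Green A620 read-out; triplicate, mean ± SD.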

LgtC [3] = target: T2, LgtC; test: as §1, with “for 30” for “for 20”, “MnCl2 and calf intestinal phosphatase” for “MnCl2”, “based enzyme-coupled” for “based”, “assay relative to control” for “assay”
Procedure, shortened: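 IC50 set-up using DTT-activated recombinant N. meningitidis LgtC at 20-50% donor turnover. Enzyme was pre-incubated 30 min at 30 °C with inhibitor (0.1-100 or 0.1-50 µM, 10% DMSO), UDP-Gal 28 µM, MnCl2 5 mM, CIP 10 U/mL, CEL 1 mg/mL and Triton 0.01% in 13 mM HEPES pH 7.0. Lactose 2 mM was added for 20 min at 30 °C, then read by Malachite Green phosphate detection at 620 nm.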

[4] = target: T1, LgtC (Neisseria meningitidis); test: (§3) Inhibition of recombinant Neisseria meningitidis glycosyltransferase LgtC using UDP-Gal/lactose as substrate at 25 uM preincubated for 30 mins with UDP-Gal followed by lactose addition measured after 20 mins in presence of MnCl2 and calf intestinal phosphatase by malachite green dye based enzyme-coupled colorimetric assay relative to control
Procedure, shortened: (§4)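 Recombinant N. meningitidis LgtC, activated with 10 mM DTT (1:1, 30 min, 30 °C) and set to 20-50% UDP-Gal turnover. It was pre-incubated 30 min at 30 °C with 25 or 50 µM inhibitor in 13 mM HEPES pH 7.0 containing UDP-Gal 28 µM, MnCl2 5 mM, CIP 10 U/mL, CEL 1 mg/mL, Triton 0.01% and 10% DMSO. Lactose 2 mM was then added for 20 min at 30 °C. Malachite Green read at A620; activity taken against a DMSO control.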

Haemophilus influenzae [5] = test: Growth inhibition of Haemophilus influenzae R2866 up to 100 uM incubated for 1 hr followed by drug removal and re-plating of colonies for 24 hrs by bacterial viable count method; assay type: organism-based; conditions: in vivo
Procedure, shortened: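 H. influenzae R2866 was grown overnight in supplemented BHI at 37 °C, 180 rpm, then diluted to OD590 0.7. Cells were exposed 1 h at 37 °C to compound (0-200 µM; final DMSO 10%) or DMSO. They were centrifuged, washed twice with sBHI, serially diluted and plated on chocolate agar (24 h, 37 °C, 5% CO2) for viable counts. Triplicate, mean; unpaired t-test.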

[6] = target: T1, LgtC (Neisseria meningitidis); test: as §3, with “50” for “25”; procedure, shortened: as §4
Haemophilus influenzae [7] = test: Potentiation of human serum-induced killing of Haemophilus influenzae R2866 at 50 uM in presence of 30% v/v human serum pre-incubated for 1 hr followed by drug removal and re-plating of colonies for 24 hrs by bacterial viable count method; assay type: functional, organism-based
Procedure, shortened: (§5)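 Overnight R2866 sBHI culture, diluted to OD590 0.7, was exposed 1 h at 37 °C to 30% v/v normal human serum plus inhibitor (50 or 100 µM); the control received 30% serum alone. Serum and compound were removed by centrifugation and two sBHI washes. Cells were serially diluted and plated on chocolate agar (24 h, 37 °C, 5% CO2) for viable counts. Triplicate, mean.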

LgtC [8] = target: T2, LgtC; test: (§6) Inhibition of recombinant Neisseria meningitidis glycosyltransferase LgtC using UDP-Gal/lactose as substrate preincubated for 20 mins with UDP-Gal followed by lactose addition measured after 20 mins in presence of MnCl2; procedure, shortened: as §2
[9] = target: T1, LgtC (Neisseria meningitidis); test: as §6; procedure, shortened: as §2
Haemophilus influenzae [10] = test: Toxicity against Haemophilus influenzae R2866; assay type: organism-based; conditions: in vivo
Haemophilus influenzae [11] = test: Potentiation of human serum-induced killing of Haemophilus influenzae R2866 at 100 uM in presence of 30% v/v human serum pre-incubated for 1 hr followed by drug removal and re-plating of colonies for 24 hrs by bacterial viable count method; assay type: functional, organism-based; procedure, shortened: as §5

SMILES	Ratio [1] [M⁻¹ s⁻¹]	IC50 (LgtC [2]) [µM]	IC50 (LgtC [3]) [µM]	inhibition [4] [%]	inhibition [6] [%]	Ki (LgtC [8]) [µM]	Kinact [9] [s⁻¹]	also measured
O=C1/C(=C\c2cccc(Cl)c2)C(C(F)(F)F)=NN1c1ccccc1	18	64				88	0.0016	
O=C1/C(=C\c2ccc(O)cc2)C(C(F)(F)F)=NN1c1ccccc1	370	5.8				6.8	0.0025	
CC1=NN(c2ccccc2)C(=O)/C1=C\c1ccccc1C(F)(F)F								growth inhibition (GI) (Haemophilus influenzae [10]): Toxic; Activity (Haemophilus influenzae [11]): inactive; growth inhibition (GI) (Haemophilus influenzae [5]): Non-Toxic
O=C1/C(=C\c2ccccc2)C(C(F)(F)F)=NN1c1ccccc1	13	63	28			153	0.002	
O=C1/C(=C\c2cccc(OCc3ccccc3)c2)C(C(F)(F)F)=NN1c1ccccc1	36	38	18			50	0.0018	growth inhibition (GI) (Haemophilus influenzae [10]): Toxic; Activity (Haemophilus influenzae [11]): inactive; growth inhibition (GI) (Haemophilus influenzae [5]): Non-Toxic
CCOC(=O)c1ccccc1/C=C1\C(=O)N(c2ccccc2)N=C1C(F)(F)F			> 100					
COc1ccc(/C=C2\C(=O)N(c3cccc(C(=O)NCCO)c3)N=C2C(F)(F)F)cc1Br			4.3					
COc1ccc(/C=C2\C(=O)N(c3ccccc3)N=C2C(F)(F)F)cc1	80	8.9				19	0.0015	
O=C1/C(=C\c2ccc(OCc3ccccc3)cc2)C(C(F)(F)F)=NN1c1ccccc1	238	3.3				4.7	0.0011	
O=C1/C(=C\c2ccc(Cl)cc2)C(C(F)(F)F)=NN1c1ccccc1	18	80	25			49	0.0009	

Second part, led by results:

Ratio [1] [M⁻¹ s⁻¹]	IC50 (LgtC [2]) [µM]	IC50 (LgtC [3]) [µM]	inhibition [4] [%]	inhibition [6] [%]	Ki (LgtC [8]) [µM]	Kinact [9] [s⁻¹]	SMILES	also measured
163	6.4	3.1	80	84	7.1	0.0012	COc1ccc(/C=C2\C(=O)N(c3ccccc3)N=C2C(F)(F)F)cc1Br	growth inhibition (GI) (Haemophilus influenzae [5]): Non-Toxic; Activity (Haemophilus influenzae [7]): inactive
		12					COc1ccc(/C=C2\C(=O)N(Cc3ccccc3)N=C2C(F)(F)F)cc1Br	
			31	39			COc1ccc(/C=C2\C(=O)N(c3ccccc3)N=C2C(N)=O)cc1Br	
		3					COc1ccc(/C=C2\C(=O)N(c3cccc(C(=O)O)c3)N=C2C(F)(F)F)cc1Br	
			61	66			CCOC(=O)C1=NN(c2ccccc2)C(=O)/C1=C\c1ccc(OC)c(Br)c1	
		2.9					COc1ccc(/C=C2\C(=O)N(c3ccc(C(=O)O)cc3)N=C2C(F)(F)F)cc1Br	
			35	58			COc1ccc(/C=C2\C(=O)N(c3ccccc3)N=C2C(=O)O)cc1Br	
		> 50	33	43			COc1ccc(/C=C2\C(=O)N(c3ccccc3)N=C2C)cc1Br	
			32	67			CCOC(=O)CC1=NN(c2ccccc2)C(=O)/C1=C\c1ccc(OC)c(Br)c1	

Source: ChEMBL document CHEMBL4219186, “Structure-activity relationships in a new class of non-substrate-like covalent inhibitors of the bacterial glycosyltransferase LgtC” (Bioorg Med Chem, 2018)
